Columns and labels:
[1] = Acute toxicity was determined 168 hr after a single ip injection to groups of four male ddY mice.; assay type: organism-based; details: mouse, in vivo
Outline: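 LD50 calculated by the method of Weil.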

Rattus norvegicus [2] = assay: Inhibitory activity on carrageenan-induced paw edema in rats 3h after po administration of 50 mg/kg; assay type: functional
Outline: (§1)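 Oral dosing, screened first at 50 mg/kg and retested at 20 and 10 mg/kg if inhibition was 30% or more. Paw volume was remeasured at 3 h, and the increase was compared with controls to give percent inhibition.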

Mus musculus = assay: Analgesic activity against AcOH writhing after po administration.
Rattus norvegicus [3] = assay: Inhibitory activity on carrageenan-induced paw edema in rats 3h after po administration of 20 mg/kg; assay type: functional; outline: as §1
Rattus norvegicus [4] = assay: Inhibitory activity on carrageenan-induced paw edema in rats 3h after po administration of 10 mg/kg; assay type: functional; outline: as §1
Rattus norvegicus [5] = assay: Inhibitory activity on carrageenan-induced paw edema in rats 3h after administration of 20 mg/kg; assay type: functional; outline: as §1
Rattus norvegicus [6] = assay: Inhibitory activity on carrageenan-induced paw edema in rats 3h after po administration of 0.5 mg/kg; assay type: functional; details: read-out: Inhibition
Rattus norvegicus [7] = assay: Inhibitory activity on carrageenan-induced paw edema in rats 3h after po administration of 5 mg/kg; assay type: functional; details: read-out: Inhibition
Rattus norvegicus [8] = assay: Inhibitory activity on carrageenan-induced paw edema in rats 3h after po administration of 2 mg/kg; assay type: functional; details: read-out: Inhibition

Compound COc1ccc(-c2cccc(CC(=O)O)c2)cc1 has an LD50 at 168 h [1] of over 800 mg/kg, an inhibition in vivo at 50 mg/kg (Rattus norvegicus [2]) of 11% and an ED50 (Mus musculus) of over 50 mg/kg.

Compound COc1ccc(-c2cc(CC(=O)O)cc(NC(C)=O)c2)cc1 has an LD50 at 168 h [1] of over 800 mg/kg, an inhibition in vivo at 50 mg/kg (Rattus norvegicus [2]) of 15% and an ED50 (Mus musculus) of over 50 mg/kg.

Work on O=C(O)Cc1cc(Cl)cc(-c2ccccc2)c1 yielded an LD50 at 168 h [1] of 283 mg/kg, an inhibition in vivo at 50 mg/kg (Rattus norvegicus [2]) of 32% and an inhibition in vivo at 20 mg/kg (Rattus norvegicus [3]) of 25%. For the same compound, the ED50 (Mus musculus) was over 50 mg/kg.

With CC(C(=O)O)c1cc(F)cc(-c2ccccc2)c1 (centres undefined) the LD50 at 168 h [1] was 566 mg/kg, the inhibition in vivo at 50 mg/kg (Rattus norvegicus [2]) was 31% and the ED50 (Mus musculus) was over 50 mg/kg.

Work on COc1ccc(-c2cc(Cl)cc(CC(=O)O)c2)cc1 yielded an LD50 at 168 h [1] of 570 mg/kg, an inhibition in vivo at 50 mg/kg (Rattus norvegicus [2]) of 19% and an ED50 (Mus musculus) of over 50 mg/kg.

Work on O=C(O)Cc1cccc(-c2ccccc2)c1 yielded an LD50 at 168 h [1] of 566 mg/kg, an inhibition in vivo at 50 mg/kg (Rattus norvegicus [2]) of 47% and an inhibition in vivo at 20 mg/kg (Rattus norvegicus [3]) of 0%. The ED50 (Mus musculus) was over 50 mg/kg.

For CC(C(=O)O)c1cc(F)cc(-c2ccc(Cl)cc2)c1 (centres undefined), the LD50 at 168 h [1] was 200 mg/kg, the inhibition in vivo at 50 mg/kg (Rattus norvegicus [2]) was under 39% and the inhibition in vivo at 20 mg/kg (Rattus norvegicus [3]) was under 26%. For the same compound, the ED50 (Mus musculus) was over 50 mg/kg.

Work on COc1ccc(-c2cc(N)cc(CC(=O)O)c2)cc1 yielded an LD50 at 168 h [1] of 800 mg/kg, an inhibition in vivo at 50 mg/kg (Rattus norvegicus [2]) of 0% and an ED50 (Mus musculus) of over 50 mg/kg.

In the case of Nc1cc(CC(=O)O)cc(-c2ccc(Cl)cc2)c1, the LD50 at 168 h [1] is reported as 400 mg/kg, the inhibition in vivo at 50 mg/kg (Rattus norvegicus [2]) is reported as 16% and the ED50 (Mus musculus) is reported as over 50 mg/kg.

Compound COc1ccc(-c2cccc(C(C)C(=O)O)c2)cc1 (centres undefined) has an LD50 at 168 h [1] of 566 mg/kg, an inhibition in vivo at 50 mg/kg (Rattus norvegicus [2]) of 0% and an ED50 (Mus musculus) of over 50 mg/kg.

CC(C(=O)O)c1cccc(-c2ccccc2)c1 (centres undefined) showed an LD50 at 168 h [1] of 566 mg/kg, an inhibition in vivo at 50 mg/kg (Rattus norvegicus [2]) of 17% and an ED50 (Mus musculus) of 26.8 mg/kg.

With Nc1cc(CC(=O)O)cc(-c2ccccc2)c1 the LD50 at 168 h [1] was 566 mg/kg, the inhibition in vivo at 50 mg/kg (Rattus norvegicus [2]) was 0% and the ED50 (Mus musculus) was over 50 mg/kg.

Compound CC(=O)Nc1cc(CC(=O)O)cc(-c2ccc(Cl)cc2)c1 has an LD50 at 168 h [1] of 476 mg/kg, an inhibition in vivo at 50 mg/kg (Rattus norvegicus [2]) of 0% and an ED50 (Mus musculus) of over 50 mg/kg.

COc1ccc(-c2cc(Cl)cc(C(C)C(=O)O)c2)cc1 (centres undefined) showed an LD50 at 168 h [1] of 283 mg/kg, an inhibition in vivo at 50 mg/kg (Rattus norvegicus [2]) of 8% and an ED50 (Mus musculus) of over 50 mg/kg.

In the case of O=C(O)Cc1cc(Cl)cc(-c2ccc(Cl)cc2)c1, the LD50 at 168 h [1] is reported as 283 mg/kg, the inhibition in vivo at 50 mg/kg (Rattus norvegicus [2]) is reported as 45% and the inhibition in vivo at 20 mg/kg (Rattus norvegicus [3]) is reported as 29%. For the same compound, the ED50 (Mus musculus) was over 50 mg/kg.

Compound CC(C(=O)O)c1cc(Cl)cc(-c2ccc(Cl)cc2)c1 (centres undefined) has an LD50 at 168 h [1] of 200 mg/kg, an inhibition in vivo at 50 mg/kg (Rattus norvegicus [2]) of under 41% and an inhibition in vivo at 20 mg/kg (Rattus norvegicus [3]) of under 33%. It also gave an ED50 (Mus musculus) of over 50 mg/kg.

For CC(=O)Nc1cc(CC(=O)O)cc(-c2ccccc2)c1, the LD50 at 168 h [1] was over 800 mg/kg, the inhibition in vivo at 50 mg/kg (Rattus norvegicus [2]) was 5% and the ED50 (Mus musculus) was over 50 mg/kg.

In the case of CC(C(=O)O)c1cc(Cl)cc(-c2ccccc2)c1 (centres undefined), the LD50 at 168 h [1] is reported as 168 mg/kg, the inhibition in vivo at 50 mg/kg (Rattus norvegicus [2]) is reported as 4% and the ED50 (Mus musculus) is reported as over 50 mg/kg.

For CC(C(=O)O)c1cccc(-c2ccc(Cl)cc2)c1 (centres undefined), the LD50 at 168 h [1] was 283 mg/kg, the inhibition in vivo at 50 mg/kg (Rattus norvegicus [2]) was 35% and the inhibition in vivo at 20 mg/kg (Rattus norvegicus [3]) was 31%. It also gave an ED50 (Mus musculus) of 45 mg/kg.

For O=C(O)Cc1cccc(-c2ccc(Cl)cc2)c1, the LD50 at 168 h [1] was 238 mg/kg, the inhibition in vivo at 50 mg/kg (Rattus norvegicus [2]) was 44% and the inhibition in vivo at 20 mg/kg (Rattus norvegicus [3]) was under 25%. For the same compound, the ED50 (Mus musculus) was over 50 mg/kg.

O=C(O)Cc1cc(F)cc(-c2ccc(Cl)cc2)c1 showed an LD50 at 168 h [1] of 283 mg/kg, an inhibition in vivo at 50 mg/kg (Rattus norvegicus [2]) of 38% and an inhibition in vivo at 20 mg/kg (Rattus norvegicus [3]) of 16%. The ED50 (Mus musculus) was over 50 mg/kg.

O=C(O)Cc1cc(F)cc(-c2ccccc2)c1 showed an LD50 at 168 h [1] of 566 mg/kg, an inhibition in vivo at 50 mg/kg (Rattus norvegicus [2]) of 50% and an inhibition in vivo at 10 mg/kg (Rattus norvegicus [4]) of 26%. The inhibition in vivo at 20 mg/kg (Rattus norvegicus [5]) was 45% and the ED50 (Mus musculus) was over 50 mg/kg.

Work on COc1cc(CC(=O)O)cc(-c2ccc(Cl)cc2)c1 yielded an inhibition in vivo at 50 mg/kg (Rattus norvegicus [2]) of 53%, an inhibition in vivo at 10 mg/kg (Rattus norvegicus [4]) of 39% and an inhibition in vivo at 20 mg/kg (Rattus norvegicus [3]) of 65%. The ED50 (Mus musculus) was 16.1 mg/kg.

With COc1ccc2c(c1)c(CC(=O)O)c(C)n2C(=O)c1ccc(Cl)cc1 [INDOMETHACIN] the inhibition in vivo at 0.5 mg/kg (Rattus norvegicus [6]) was 19%, the inhibition in vivo at 5 mg/kg (Rattus norvegicus [7]) was 45% and the ED50 (Mus musculus) was 3.1 mg/kg. It also gave an inhibition in vivo at 2 mg/kg (Rattus norvegicus [8]) of 25%.
